From ChEMBL document CHEMBL1156822, “Isosorbide-2-benzyl carbamate-5-salicylate, a peripheral anionic site binding subnanomolar selective butyrylcholinesterase inhibitor” (J Med Chem, 2010) come the findings set out here.

In data set [1] the target is T1, Cholinesterase (Homo sapiens, UniProt P06276). Nature of the data set: Inhibition of BuChE in human liver microsomes. For orientation: Liver microsomes are a subcellular fraction often used to study metabolism.
Data set [2] has as its target Acetylcholinesterase (Electrophorus electricus) (UniProt O42275). Nature of the data set: Inhibition of electric eel AChE type 6S at 100 uM. Put shortly: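 Electric eel AChE (type VI-S) in pH 8.0 phosphate buffer was preincubated for 30 min at 37 °C with test compound added from a 2 mmol MeCN stock. Ellman read-out followed, with final DTNB 0.3 mmol and acetylthiocholine 0.5 mmol.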

A short description of data set [3]: Selectivity for human BuChe over electric eel AChE type 6S.
Data set [4] addresses T1, Cholinesterase. Nature of the data set: Inhibition of BuChE in human liver microsomes assessed as dissociation constant for Michaelis complex formation by enzyme kinetic study. The following applies: Microsome.
The target of data set [5] is Acetylcholinesterase (Homo sapiens) (UniProt P22303). In words: Inhibition of human erythrocyte AChE at 100 uM.
Data set [6] deals with T2, Liver carboxylesterase 1 (Homo sapiens, UniProt P23141).
T2 sequence (P23141 whole entry): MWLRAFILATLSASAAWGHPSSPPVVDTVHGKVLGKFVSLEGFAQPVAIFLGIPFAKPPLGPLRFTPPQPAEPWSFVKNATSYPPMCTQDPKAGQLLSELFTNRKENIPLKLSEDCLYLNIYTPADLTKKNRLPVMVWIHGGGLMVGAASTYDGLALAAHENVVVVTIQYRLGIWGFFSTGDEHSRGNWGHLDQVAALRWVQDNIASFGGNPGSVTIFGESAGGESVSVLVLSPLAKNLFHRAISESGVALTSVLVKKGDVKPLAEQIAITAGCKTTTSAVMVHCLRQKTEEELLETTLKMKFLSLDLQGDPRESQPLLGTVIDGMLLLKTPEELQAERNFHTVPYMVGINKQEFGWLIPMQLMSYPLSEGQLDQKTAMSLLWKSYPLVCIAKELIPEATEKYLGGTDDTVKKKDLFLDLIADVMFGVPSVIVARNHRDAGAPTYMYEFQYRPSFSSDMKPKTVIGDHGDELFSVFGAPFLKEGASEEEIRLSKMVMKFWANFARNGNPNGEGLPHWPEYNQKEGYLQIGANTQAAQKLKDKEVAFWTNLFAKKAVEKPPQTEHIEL
Nature of the data set: Inhibition of human CES1-mediated pNPA substrate turnover. The essentials:
(§1)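 Source: pooled human liver microsomes (CES1) or human intestinal microsomes (CES2). The microsomes were preincubated with inhibitor at 50 nM-200 μM in 50 mM Tris-HCl pH 7.4 for 30 min at 37 °C. Substrate was pNPA at 3 mM final. p-Nitrophenol release was read at 405 nm. Rates were corrected for spontaneous-hydrolysis blanks, with four independent measurements per concentration. IC50 came from nonlinear sigmoidal curve fit.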

Data set [7] deals with T3, Cocaine esterase (Homo sapiens, UniProt O00748).
T3 sequence (O00748 whole entry): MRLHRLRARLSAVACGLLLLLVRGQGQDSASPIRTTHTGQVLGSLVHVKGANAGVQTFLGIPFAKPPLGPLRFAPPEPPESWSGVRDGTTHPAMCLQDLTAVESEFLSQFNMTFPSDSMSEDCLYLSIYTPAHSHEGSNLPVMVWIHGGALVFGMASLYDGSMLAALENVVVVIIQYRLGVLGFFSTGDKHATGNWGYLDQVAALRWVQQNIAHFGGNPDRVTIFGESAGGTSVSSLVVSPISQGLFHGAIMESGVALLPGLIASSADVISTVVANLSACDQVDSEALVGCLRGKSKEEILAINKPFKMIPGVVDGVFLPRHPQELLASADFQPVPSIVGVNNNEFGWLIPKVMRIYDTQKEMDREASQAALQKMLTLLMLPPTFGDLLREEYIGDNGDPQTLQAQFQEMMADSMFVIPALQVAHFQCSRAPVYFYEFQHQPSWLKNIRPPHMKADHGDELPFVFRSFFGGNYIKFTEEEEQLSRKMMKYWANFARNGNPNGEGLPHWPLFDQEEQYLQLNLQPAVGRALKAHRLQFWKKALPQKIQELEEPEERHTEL
Nature of the data set: Inhibition of human CES2-mediated pNPA substrate turnover. Put shortly: as §1

The species entered for data set [8] is Homo sapiens. In words: Selectivity for human BuChe over human CES2.
Data set [9] deals with Plasma. In words: Metabolic stability in 33% human plasma assessed as compound hydrolysis after 1 hr by HPLC. The class given is ADME, cell-free. Put shortly: (§2)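 The ester (1 × 10^-4 M) was incubated in human plasma solution (33-50%), mouse plasma (33%) or mouse liver homogenate. Remaining intact ester was measured by HPLC as a function of time over 1 h.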
The test system of data set [10] is Plasma. In words: Metabolic stability in 33% mouse plasma assessed as compound hydrolysis after 1 hr by HPLC. The class given is ADME, cell-free. The essentials: as §2
For data set [11], the system named is Liver. Nature of the data set: Metabolic stability in 33% mouse liver homogenate assessed as compound hydrolysis after 1 hr by HPLC. Conditions: tissue homogenate; call rule not given here. The data set is classed as ADME, tissue-based. Put shortly: as §2
Data set [12] is described as follows: Inhibition of human BuChE D70G mutant assessed as dissociation constant for Michaelis complex formation by enzyme kinetic study. Put shortly: (§3)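 Wild-type human BuChE (lyophilised, dissolved in pH 8.0 phosphate buffer) or recombinant mutants. Final concentrations: enzyme 0.05 U mL^-1, DTNB 0.3 mmol, butyrylthiocholine 0.5 mmol. Inhibitor at various concentrations was mixed with enzyme at time 0. Aliquots taken at successive times were read at 412 nm over 30 s, in at least two wells each. k_obs came from a first-order fit, and K_c from a nonlinear fit of k_obs against inhibitor concentration.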

For data set [13], the species on record is Homo sapiens. Nature of the data set: Inhibition of human BuChE Y332A mutant assessed as dissociation constant for Michaelis complex formation by enzyme kinetic study. Put shortly:
as §3

Data set [14] is filed under the species Homo sapiens. In words: Inhibition of human BuChE D70G/Y332A mutant assessed as dissociation constant for Michaelis complex formation by enzyme kinetic study. The essentials:
as §3

T1 sequence (P06276 whole entry): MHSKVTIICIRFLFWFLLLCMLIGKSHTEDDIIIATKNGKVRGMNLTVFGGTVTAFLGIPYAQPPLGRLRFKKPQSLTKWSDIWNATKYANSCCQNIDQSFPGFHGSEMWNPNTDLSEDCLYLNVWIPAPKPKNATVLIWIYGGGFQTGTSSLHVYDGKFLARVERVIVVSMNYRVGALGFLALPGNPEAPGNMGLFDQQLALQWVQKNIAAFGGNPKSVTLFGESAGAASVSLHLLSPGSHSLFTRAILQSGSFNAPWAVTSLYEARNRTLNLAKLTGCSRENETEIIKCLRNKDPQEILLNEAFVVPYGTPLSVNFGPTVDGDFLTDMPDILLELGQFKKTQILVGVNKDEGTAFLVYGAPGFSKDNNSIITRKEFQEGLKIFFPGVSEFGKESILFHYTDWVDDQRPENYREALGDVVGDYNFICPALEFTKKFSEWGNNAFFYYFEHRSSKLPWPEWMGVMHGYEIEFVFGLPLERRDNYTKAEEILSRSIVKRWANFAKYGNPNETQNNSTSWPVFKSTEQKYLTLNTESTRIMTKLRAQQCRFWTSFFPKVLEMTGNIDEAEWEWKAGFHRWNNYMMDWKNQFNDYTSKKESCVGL
Sequence of Acetylcholinesterase (Electrophorus electricus) (O42275 24-633 limits assumed): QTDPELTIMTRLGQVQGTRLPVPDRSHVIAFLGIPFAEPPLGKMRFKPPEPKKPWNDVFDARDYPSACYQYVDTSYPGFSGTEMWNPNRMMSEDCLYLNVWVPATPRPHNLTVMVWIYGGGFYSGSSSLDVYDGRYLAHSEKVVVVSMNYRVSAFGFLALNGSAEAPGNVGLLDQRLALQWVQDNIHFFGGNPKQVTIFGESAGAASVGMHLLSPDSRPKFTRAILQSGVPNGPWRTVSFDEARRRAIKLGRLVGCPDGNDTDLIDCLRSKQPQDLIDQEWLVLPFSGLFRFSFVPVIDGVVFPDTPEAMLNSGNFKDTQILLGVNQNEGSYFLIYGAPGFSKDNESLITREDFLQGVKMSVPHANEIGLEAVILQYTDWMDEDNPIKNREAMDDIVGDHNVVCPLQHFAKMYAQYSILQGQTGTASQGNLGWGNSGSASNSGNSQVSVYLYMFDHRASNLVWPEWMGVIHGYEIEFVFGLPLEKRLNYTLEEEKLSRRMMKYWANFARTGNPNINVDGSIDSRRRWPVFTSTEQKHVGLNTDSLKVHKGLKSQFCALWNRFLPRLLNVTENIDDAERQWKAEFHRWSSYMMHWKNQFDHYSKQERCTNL
Sequence of Acetylcholinesterase (Homo sapiens) (P22303 whole entry): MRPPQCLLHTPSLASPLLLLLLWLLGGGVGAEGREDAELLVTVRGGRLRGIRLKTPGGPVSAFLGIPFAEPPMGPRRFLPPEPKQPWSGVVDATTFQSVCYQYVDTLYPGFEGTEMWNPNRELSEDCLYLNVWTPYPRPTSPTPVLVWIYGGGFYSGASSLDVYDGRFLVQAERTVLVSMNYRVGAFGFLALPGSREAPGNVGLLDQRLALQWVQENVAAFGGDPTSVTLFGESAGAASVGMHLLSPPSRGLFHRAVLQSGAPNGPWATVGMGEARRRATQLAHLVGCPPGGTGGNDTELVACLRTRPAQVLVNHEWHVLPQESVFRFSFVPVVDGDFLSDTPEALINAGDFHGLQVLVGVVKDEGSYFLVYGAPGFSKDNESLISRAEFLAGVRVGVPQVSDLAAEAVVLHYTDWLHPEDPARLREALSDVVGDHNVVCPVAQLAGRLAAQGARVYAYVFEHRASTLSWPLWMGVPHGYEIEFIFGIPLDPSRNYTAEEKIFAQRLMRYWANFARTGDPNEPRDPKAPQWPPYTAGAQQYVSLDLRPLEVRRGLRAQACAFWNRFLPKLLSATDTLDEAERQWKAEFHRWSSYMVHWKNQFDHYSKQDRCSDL

What is called IC50 is the concentration at which inhibition is half-maximal. The inhibition is how much of the control response was suppressed. Low values mean a weak effect, high ones a strong effect. `O=C(NCc1ccccc1)O[C@H]1CO[C@H]2[C@@H]1OC[C@H]2OC(=O)c1ccc(O)cc1` came in with a concentration for half-maximal inhibition (IC50) in [1] of 323 nM. Besides, in [2], the inhibition was found to be 0%. In [3], the Ratio is over 309.

Consider `O=C(NCc1ccccc1)O[C@H]1CO[C@H]2[C@@H]1OC[C@H]2OC(=O)c1cccnc1`, for which the Activity in data set [4] is 1.9 µM.

On to `O=C(NCc1ccccc1)O[C@H]1CO[C@H]2[C@@H]1OC[C@H]2OC(=O)c1ccccc1O`, for which the half-maximal inhibitory concentration (IC50) in data set [1] worked out at 0.15 nM; in data set [7], 3420 nM. For the same molecule, the values for the inhibition in data set [2] and in data set [5] were 47% and 52%, respectively. For the same molecule, the Ratio in data set [3] was over 660000. Also, the Activity entry in [6] is “Not Active”; in [4], 0.01 µM; in data set [12], 0.067 µM; in data set [13], 0.05 µM; in data set [14], 0.445 µM. Further, in data set [8], the Ratio IC50 stood at 22800. The Stability entry in [9], in data set [10] and in data set [11] was “Stable” each time.

With `Nc1ccccc1C(=O)O[C@@H]1CO[C@H]2[C@@H]1OC[C@@H]2OC(=O)NCc1ccccc1`, the half-maximal inhibitory concentration (IC50) in [1] amounted to 27 nM. Besides, the inhibition in data set [2] was 0%. For the same molecule, in data set [3], the Ratio was over 3700.

Turning to `Cc1ccccc1C(=O)O[C@@H]1CO[C@H]2[C@@H]1OC[C@@H]2OC(=O)NCc1ccccc1`, in [1], half-maximal inhibition (IC50) required 1.2 nM. This molecule displayed an inhibition in data set [2] of 26%. For the same molecule, the Ratio in data set [3] was over 83300. Further, the Activity in data set [4] stood at 0.248 µM.

For `O=C(NCc1ccccc1)O[C@H]1CO[C@H]2[C@@H]1OC[C@H]2OC(=O)c1ccccc1`, the Activity in data set [12] worked out at 2.4 µM; in data set [13], 1.5 µM; in data set [14], 6.4 µM.

In the case of `CCNC(=O)O[C@H]1CO[C@H]2[C@@H]1OC[C@H]2OC(=O)c1ccccc1O`, it took 9.6 nM to reach half-maximal inhibition in data set [1] (IC50). The same molecule yielded an inhibition in [2] of 16%. Further, in [3], the Ratio is over 10400. The Activity in data set [4] came out at 0.075 µM; in data set [12], 0.32 µM; in [13], 0.42 µM; in data set [14], 2.26 µM.

With `O=C(NCc1ccccc1)O[C@H]1CO[C@H]2[C@@H]1OC[C@H]2OC(=O)c1ccc(-c2ccccc2)cc1`, in data set [4], the Activity stood at 0.4 µM.

In [1], `CCCCNC(=O)O[C@H]1CO[C@H]2[C@@H]1OC[C@H]2OC(=O)c1ccccc1` returned a half-maximal inhibitory concentration (IC50) of 72 nM. Also, the Activity in data set [4] came out at 2.57 µM; in [12], 2.7 µM; in data set [13], 1.3 µM; in data set [14], 5.3 µM.

`O=C(O[C@@H]1CO[C@H]2[C@@H]1OC[C@@H]2OC(=O)N1CCOCC1)c1ccccc1O`: in [1], the IC50 stood at 1060 nM. In addition, the inhibition in data set [2] came out at 12%. The Ratio in data set [3] was over 95.

In data set [1], `O=C(NCc1ccccc1)O[C@H]1CO[C@H]2[C@@H]1OC[C@H]2OC(=O)c1cccc([N+](=O)[O-])c1` displayed an IC50 of 32 nM. Besides, the inhibition in data set [2] turned out to be 0%. The Ratio in [3] is over 3120.

Turning to `O=C(NCc1ccccc1)O[C@H]1CO[C@H]2[C@@H]1OC[C@H]2O`, the Activity in data set [4] is 18.7 µM.

Turning to `CCN(CC)C(=O)O[C@H]1CO[C@H]2[C@@H]1OC[C@H]2OC(=O)c1ccccc1O`, the half-maximal inhibitory concentration (IC50) in data set [1] was determined as 2610 nM. For the same molecule, the inhibition in [2] is 0%. The Ratio in data set [3] was over 38.

Regarding `CN(C)C(=O)O[C@H]1CO[C@H]2[C@@H]1OC[C@H]2OC(=O)c1ccccc1O`, the midpoint of inhibition in data set [1], the IC50, lay at 6.4 nM. This molecule yielded an inhibition in data set [2] of 0%. The Ratio in data set [3] was over 15600.

`O=Nc1ccccc1C(=O)O[C@@H]1CO[C@H]2[C@@H]1OC[C@@H]2OC(=O)NCc1ccccc1`: the IC50 in data set [1] amounted to 39 nM. Further, the inhibition in data set [2] amounted to 0%. Further, in [3], the Ratio was over 2560.

In data set [1], `Nc1cccc(C(=O)O[C@@H]2CO[C@H]3[C@@H]2OC[C@@H]3OC(=O)NCc2ccccc2)c1` yielded a concentration for half-maximal inhibition (IC50) of 86 nM. In addition, in data set [2], the inhibition came out at 0%. In addition, the Ratio in data set [3] was over 1170.

`O=C(NCc1ccccc1)O[C@H]1CO[C@H]2[C@@H]1OC[C@H]2OC(=O)c1ccc([N+](=O)[O-])cc1` yielded an IC50 in [1] of 117 nM. The same molecule showed an inhibition in data set [2] of 27%. Further, the Ratio in data set [3] is over 854.

For the molecule `O=C(NCc1ccccc1)O[C@H]1CO[C@H]2[C@@H]1OC[C@H]2OC(=O)c1cccc(O)c1`, 16 nM corresponded to half-maximal inhibition in data set [1] (IC50). The same molecule gave an inhibition in [2] of 0%. Moreover, the Ratio in [3] is over 6250.

With `O=C(NCc1ccccc1)O[C@H]1CO[C@H]2[C@@H]1OC[C@H]2OC(=O)c1ccccc1[N+](=O)[O-]`, the IC50 in data set [1] stood at 18 nM. In [2], this molecule showed an inhibition of 0%. In addition, the Ratio in [3] is over 5560.

The molecule `Nc1ccc(C(=O)O[C@@H]2CO[C@H]3[C@@H]2OC[C@@H]3OC(=O)NCc2ccccc2)cc1` came in with an IC50 in data set [1] of 297 nM. This molecule also came in with an inhibition in data set [2] of 33%. The Ratio in data set [3] turned out to be 336.
